# Assay outcomes as filed in PubChem BioAssay.
# G6PDH CS = counter-screen for G6PDH assay hits: L. mesenteroides G6PDH inhibition; Purified L. mesenteroides G6PDH, diaphorase/resazurin coupled fluorescence, 45 min; inhibition, % at 5 µM; 200,000 compounds, 0.12% hits; AID 1020; in the data active = inhibition above about 50%
# PfG6PD inh = PfG6PD (Plasmodium falciparum) enzyme inhibition. PfGluPho enzyme, NADPH resazurin-diaphorase fluorescence. inhibition, % at 20 µM. 350,000 compounds, 0.78% hits. AID 504690;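 active = inhibition reaching at least a set limit at 20 µM in the primary screen, cut at about 59% in these data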;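 note: 0% = DMSO wells with substrate and 100% = DMSO wells lacking glucose-6-phosphate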
# Diaph inh CS = inhibits diaphorase or chemically oxidizes, flagging diaphorase assay artifacts | diaphorase resazurin-to-resorufin fluorescence, NADH, 16 min; bacterial (C. kluyveri) enzyme, not human | inhibition, % at 20 µM | 190,000 compounds, 0.69% hits;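 active = primary screen inhibition at 20 µM above a set limit, cut at about 50% in these data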;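 note: plate controls were DMSO with full reaction for no effect and wells lacking NADH for full effect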
#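 System: Diaphorase enzyme from Clostridium kluyveri | Amount: Enzyme working solution with 0.14 U/mL diaphorase | Benchmarks: No-NADH positive control and DMSO neutral control | Signal: Fluorescence of resorufin formed from resazurin, Ex 544/Em 590 nm | Schedule: 16-min room-temperature incubation before reading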
# HKDC1 inh = HKDC1 (human) hexokinase inhibition. recombinant HKDC1, G6PDH/diaphorase resazurin coupled fluorescence. inhibition, % at 20 µM. 340,000 compounds, 0.16% hits. AID 493160;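 active = inhibition above about 35% when tested at 20 µM, limit read from the data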;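 note: plate controls were DMSO wells with enzyme for no effect and DMSO wells lacking enzyme for full effect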
#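 Test system: Recombinant HKDC1 (HK5) hexokinase enzyme, produced in-house | Input: HKDC1 at 5 µg/mL | Buffer or medium: Tris pH 8.0 buffer with MgCl2, Tween-20, BSA, BME | Schedule: 90 min reaction incubation at room temperature, dark | Technique: Resazurin-to-resorufin fluorescence via G6PDH and diaphorase coupling, 525/613 nm | Controls: DMSO wells with and without enzyme mix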
# * marks the source's active call; other numbers are inactive results; x = no result shown. Rows were chosen to be rich in hits. Some 1.2% of all compounds tested hit in one or more screens of this group.
SMILES,G6PDH CS,PfG6PD inh,Diaph inh CS,HKDC1 inh
COc1cc2c(c3oc(-c4ccccc4)cc(=O)c13)C=CC(C)(C)O2,23,33,82*,19
Cc1cc(=O)c(C(=O)Nc2ccc(N3CCOCC3)cc2N2CCOCC2)nn1-c1ccccc1Cl,x,-5,x,-3
O=C(/C=C/c1cccc([N+](=O)[O-])c1)c1ccc([N+](=O)[O-])o1,x,98*,x,55*
Cc1nc(SCC(=O)N2CCOCC2)c2c(=O)n(C)c(=O)n(CC(C)C)c2n1,x,-4,x,-4
CCCCNC(=O)c1ccc(Cn2c(=S)[nH]c3c([nH]c4ccc(OC)cc43)c2=O)cc1,-5,3,-2,5
COc1ccc(/C=N/Nc2cc(C)nc3ccccc23)cc1,x,23,x,4
Cc1ccc(NCc2ccc(O)c3ncccc23)cc1,43,18,70*,-2
Cc1ccc(NC2=C/C(=N/S(=O)(=O)c3cccs3)c3ccccc3C2=O)cc1,50*,30,16,7
COc1cc2c(cc1NC(=O)C(C)Sc1ccc(C)cc1)oc1ccccc12 (centres undefined),0,5,76*,-4
NS(=O)(=O)c1ccc(CNC(=O)c2csc3c2CCCC3)cc1,0,10,85*,-8
CN1OC[C@@H]2CN[C@H](c3cccc(-c4ccccc4)c3)C[C@@H]21,x,-5,x,-4
CCn1c(SCC(=O)Nc2ccc3c(c2)c2ccccc2n3CC)nnc1-c1ccco1,-4,76*,28,11
Cc1ccccc1-c1cnc2c(c1)C(=O)N([C@H](C)CO)C[C@@H](C)[C@H](CN(C)C(=O)c1ccncc1)O2,x,13,x,x
Cc1nonc1C(=O)N/N=C/c1ccncc1,9,3,5,-2
COc1ccccc1C(=O)Nc1ccc2ccccc2c1,x,41,x,3
COc1cccc(NC(=O)CSc2nnc(-c3ccoc3C)n2C)c1,x,6,x,-3
CCOC(=O)c1sc(=S)n(C)c1NC(=O)c1ccccc1C,-5,55,4,-8
O=c1c(O[C@@H]2O[C@H](CO)[C@@H](O)[C@H](O)[C@H]2O)c(-c2ccc(O)c(O)c2)oc2cc(O)cc(O)c12,34,x,77*,x
Cc1occc1-c1nnc(SCC(=O)c2cc3ccccc3oc2=O)o1,-1,-5,51*,-2
C/C(Cn1cnc([N+](=O)[O-])n1)=N\NC(=O)c1ccccc1O,11,11,-4,-5
S=C(Nc1cc(Cl)ccc1Cl)Nn1cnnc1,x,54,x,-7
COc1cc(O)c2c(c1)OC(c1ccc(O)cc1)CC2=O (centres undefined),5,7,57*,2
O=C(CNc1ccc2ccccc2c1)N/N=C/c1ccc(C(=O)O)cc1,5,-6,59*,9
CN(C)c1ccc2c(O)cc(=O)n(C)c2c1,7,39,60*,10
Cc1ccc(-n2nnc3c(SCC(=O)NCc4ccco4)ncnc32)cc1,0,-6,57*,-2
SMILES,G6PDH CS,PfG6PD inh,Diaph inh CS,HKDC1 inh
CCN(CC)CCCN1C=C2C(=O)C(C)(OC(=O)CCC(=O)OC)C(=O)C(Br)=C2C=C1c1ccc(OC)cc1 (centres undefined),x,35,x,19
CC(C)n1c(=O)[nH][nH]c1=S,x,75*,x,-2
CN1CCN(C2=C(Cl)C(=O)C(c3cnc(N4CCCCC4)s3)=C(Cl)C2=O)CC1,51*,91*,64*,55*
Cc1nn(C)c(=O)n1-c1ccccc1,1,7,9,-8
CN1C(=O)CSC1=Nc1ccc(Br)cc1,x,-8,x,-4
O=Nc1c(O)[nH]c2ccc(F)cc12,0,-13,1,-4
Cc1ccc(C(=O)NC(=S)Nc2cccc3nsnc23)cc1,8,58,59*,8
O=C(COC(=O)c1c2c(nc3ccccc13)/C(=C\c1ccco1)CC2)NC1CCCC1,x,21,x,14
COc1ccc2oc(C)c(C(N)=O)c2c1,-2,-15,8,-10
O=C1CCCC2=C1C(c1ccc(O)c(O)c1)Nc1ccc3ncccc3c12 (centres undefined),28,49,71*,7
O=C(C[C@H]1C/C=C\C[C@H](NC(=O)OCC2c3ccccc3-c3ccccc32)C(=O)O[C@H](c2ccccc2)CNC1=O)N[C@H](CO)Cc1ccccc1,x,-11,x,-3
CCCCCCNC(=O)N[C@@H](C(=O)NCCC[C@H]1CN2C(=NC[C@@H]2Cc2ccccc2)N1CCc1cccc(OC)c1)C(C)C,x,64*,x,5
CCc1cc(C(=O)N(CC)CC(=O)Nc2ccc(OC)cc2)sc1C,x,-11,x,0
CC(=O)Nc1c(Cl)c(Cl)c2c(c1Cl)C(=O)c1cc(Cl)ccc1-2,x,2,x,2
CCCc1ccc(C2=Nn3c(nnc3C(C)C)SC2)cc1,x,60*,x,-7
CCCN(CCC)CCCNC(=O)c1cc2c(=O)n(CC)c3ccccc3c2s1,x,12,x,12
Cc1ccc(NC(=O)CSc2nc(N)cc(=O)[nH]2)cc1S(=O)(=O)N1CCCCC1,x,-25,x,0
CC(=C/c1ccccc1)/C=N/n1c(-c2ccncc2)n[nH]c1=S,9,10,66*,-3
Cc1cc(/C=c2/sc3nc4ccccc4n3c2=O)c(C)n1-c1ccccn1,10,38,52*,5
N#CCSc1ccc(-c2nc3ccccc3[nH]2)cn1,11,23,58*,1
CC(Sc1nnc(-c2ccccc2)c(-c2ccccc2)n1)C(=O)Nc1ncc(Cl)cc1Cl (centres undefined),-11,20,53*,14
N#Cc1c2ccc(OCC(N)=O)cc2n2ccccc12,44,43,70*,11
CCCCNC(=O)c1ccc2nc(-c3ccco3)c(-c3ccco3)nc2c1,-28,44,53*,19
Clc1ccc(-c2nnnn2-c2ccc(Cl)cc2)cc1,x,5,x,-4
CS(=O)(=O)N(CC(=O)N/N=C/c1cc([N+](=O)[O-])ccc1Cl)c1ccccc1,0,54,9,-2
CC(CCc1ccccc1)NS(=O)(=O)c1ccc(Cl)c(C(=O)O)c1 (centres undefined),x,-8,x,-3
CC(=O)c1c(C)[nH]c(C(=O)OCC(=O)N2CCc3ccccc3C2)c1C,x,1,x,5
